Substitutions are numbered along the chain they refer to. “Also recorded” adds a separate entry of the source.

One data set has as its target T1, SHP2^T253M (Homo sapiens, UniProt Q06124, T253M).
T1 sequence (Q06124 1-525 T253M): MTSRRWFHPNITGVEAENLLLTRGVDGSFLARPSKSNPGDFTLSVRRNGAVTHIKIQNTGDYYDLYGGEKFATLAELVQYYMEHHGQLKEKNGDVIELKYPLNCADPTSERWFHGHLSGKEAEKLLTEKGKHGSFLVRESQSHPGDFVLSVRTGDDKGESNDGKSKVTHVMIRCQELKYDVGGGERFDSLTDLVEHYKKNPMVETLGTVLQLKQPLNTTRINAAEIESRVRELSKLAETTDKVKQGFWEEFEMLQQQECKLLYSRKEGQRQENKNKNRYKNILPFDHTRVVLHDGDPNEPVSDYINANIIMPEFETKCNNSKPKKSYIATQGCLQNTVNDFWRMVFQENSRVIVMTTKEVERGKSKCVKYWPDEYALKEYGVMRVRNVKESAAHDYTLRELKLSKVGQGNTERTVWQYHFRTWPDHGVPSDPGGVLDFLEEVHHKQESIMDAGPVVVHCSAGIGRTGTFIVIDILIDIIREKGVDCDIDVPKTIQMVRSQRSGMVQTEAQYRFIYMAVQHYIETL
The data set is described as follows: Inhibition of tunnel-site mutant SHP2^T253M. In kind it is biochemical.

The target in the next data set is T2, SHP2-PTP (Homo sapiens, UniProt Q06124).
T2 sequence (Q06124 237-529): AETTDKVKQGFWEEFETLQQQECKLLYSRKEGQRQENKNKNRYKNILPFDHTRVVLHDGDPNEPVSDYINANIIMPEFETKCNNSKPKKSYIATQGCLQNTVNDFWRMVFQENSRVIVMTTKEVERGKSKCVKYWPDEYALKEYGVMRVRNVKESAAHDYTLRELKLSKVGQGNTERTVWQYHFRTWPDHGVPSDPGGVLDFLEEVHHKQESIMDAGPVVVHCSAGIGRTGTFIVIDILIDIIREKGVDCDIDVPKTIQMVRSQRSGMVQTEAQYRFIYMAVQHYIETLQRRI
The data set is described as follows: SHP2-PTP inhibition assay. In kind it is biochemical. Particulars: for IC50: IC50 (SHP2-PTP), DiFMUP substrate.

The next data set has as its system SHP2. To be noted: read-out: IC50 against SHP2; previous study; ref 22 (Liu et al.); cited from earlier work.
For a further data set, the target named is T3, SHP2^E76K (Homo sapiens, UniProt Q06124, E76K).
T3 sequence (Q06124 1-525 E76K): T1 sequence (Q06124 1-525 T253M) with E76K, M253T
The data set can be described thus: Inhibition of oncogenic mutant SHP2^E76K. The class given is biochemical.

Data set [1] has as its system SHP2 knockdown H1975 cells. The data set is described as follows: Cell proliferation in SHP2 knockdown cells. The class given is cell-based. Particulars: SHP2 siRNA treated H1975 cells versus H1975.
Data set [2] concerns NCI-H1975 cells. The data set can be described thus: Cell proliferation assay. The class given is cell-based. To be noted: CCK-8, day 3. The essentials: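 About 1.5 × 10^3 H1975 cells per well, in RPMI-1640 with 10% FBS, were treated with compound at 0–50 μM. On day 3 CCK-8 reagent was added and optical density read. Untreated wells served for background correction.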
A further data set addresses T4, PTPN12 (PTP-PEST) (Homo sapiens, UniProt Q05209).
T4 sequence (Q05209 1-305): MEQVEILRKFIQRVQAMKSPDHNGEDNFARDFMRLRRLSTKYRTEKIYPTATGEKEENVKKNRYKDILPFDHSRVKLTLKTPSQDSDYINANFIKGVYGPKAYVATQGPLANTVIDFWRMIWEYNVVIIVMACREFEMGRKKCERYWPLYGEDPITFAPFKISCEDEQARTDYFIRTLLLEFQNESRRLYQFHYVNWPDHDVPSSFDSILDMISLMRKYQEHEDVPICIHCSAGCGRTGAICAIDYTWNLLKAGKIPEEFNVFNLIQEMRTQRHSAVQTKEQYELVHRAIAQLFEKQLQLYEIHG
The data set is described as follows: Phosphatase selectivity, PTPN12. In kind it is biochemical.

A further data set has as its system p-ERK in H1975 cells. The data set is described as follows: ERK phosphorylation in cells. The class given is cell-based. To be noted: 10 μM. The essentials: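 H1975 cells, grown in RPMI-1640 with 10% FBS, were exposed to 10 μM compound and lysed in RIPA buffer with phosphatase and protease inhibitors. Proteins were separated and transferred. Blots were probed overnight at 4 °C with antibodies to p-ERK1/2, total ERK and β-actin diluted in 5% BSA, then developed by enhanced chemiluminescence.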

The next data set has as its target T5, SHP2-FL (Homo sapiens, UniProt Q06124).
T5 sequence (Q06124 1-525): T1 sequence (Q06124 1-525 T253M) with M253T
The data set can be described thus: SHP2-FL inhibition assay. In kind it is biochemical.

Another data set has as its target T6, LMWPTP (ACP1) (Homo sapiens, UniProt P24666).
T6 sequence (P24666 1-158): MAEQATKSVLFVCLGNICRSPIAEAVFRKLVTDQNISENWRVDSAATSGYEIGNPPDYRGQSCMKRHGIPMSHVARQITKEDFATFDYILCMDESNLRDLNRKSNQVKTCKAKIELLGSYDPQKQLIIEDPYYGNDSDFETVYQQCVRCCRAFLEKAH
The data set can be described thus: Phosphatase selectivity, LMWPTP. In kind it is biochemical.

In a further data set the target is PTPN6 (SHP1) (Homo sapiens, UniProt P29350). The data set can be described thus: Phosphatase selectivity, PTPN6. In kind it is biochemical.
PTPN6 (SHP1), sequence (P29350 1-597 isoform P29350-3): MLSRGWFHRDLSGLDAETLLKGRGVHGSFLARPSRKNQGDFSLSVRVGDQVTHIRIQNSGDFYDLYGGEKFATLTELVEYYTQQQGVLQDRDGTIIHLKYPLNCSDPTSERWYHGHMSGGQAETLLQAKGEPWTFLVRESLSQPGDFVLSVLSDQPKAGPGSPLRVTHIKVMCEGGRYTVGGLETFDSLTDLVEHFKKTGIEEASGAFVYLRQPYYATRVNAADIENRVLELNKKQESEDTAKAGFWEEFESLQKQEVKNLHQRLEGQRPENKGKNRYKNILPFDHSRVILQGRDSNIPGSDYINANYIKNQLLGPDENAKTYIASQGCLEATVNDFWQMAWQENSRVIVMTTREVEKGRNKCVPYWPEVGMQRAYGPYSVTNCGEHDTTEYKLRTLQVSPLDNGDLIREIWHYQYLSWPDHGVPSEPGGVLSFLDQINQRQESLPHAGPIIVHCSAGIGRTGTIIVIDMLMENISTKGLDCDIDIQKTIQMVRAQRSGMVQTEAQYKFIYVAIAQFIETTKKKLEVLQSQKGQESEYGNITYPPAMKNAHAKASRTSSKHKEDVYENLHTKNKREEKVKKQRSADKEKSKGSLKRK
For data set [3], the system named is NCI-H1975 cells. The data set is described as follows: Colony formation assay. To be noted: measured 10 days after compound treatment. In kind it is cell-based. The essentials: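 About 10^3 H1975 cells per well in RPMI-1640 with 10% FBS were allowed to adhere overnight and treated the next day. Medium and compound were renewed every 3–4 days. When untreated wells reached confluence, colonies were fixed with formaldehyde, stained with 0.2% crystal violet and scanned.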

For the next data set, the target named is T7, SHP2-PTP^R465A (Homo sapiens, UniProt Q06124, R465A).
T7 sequence (Q06124 237-529 R465A): T2 sequence (Q06124 237-529) with R229A
The data set is described as follows: BLI assay, SHP2-PTP^R465A. The class given is binding.

For another data set, the system named is H1975 xenograft. The data set is described as follows: NCI-H1975 xenograft model. The class given is in vivo, BALB/c nude mice. The essentials: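 Female BALB/c nude mice, five weeks old, received a subcutaneous H1975 suspension (5 × 10^6/mL) in the right flank. At a mean tumor volume of 50–100 mm3 they were randomised into three groups. Compound in 0.5% CMC-Na was given intragastrically at 20 mg/kg/day; controls received vehicle. Body weight and tumor volume were recorded every two days. Tumor sections were stained for Ki-67, and tumor lysates were immunoblotted for p-ERK. Data are mean ± SD with two-sided t-test.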

The target in another data set is PTPRA (RPTPα) (Homo sapiens, UniProt P18433). The data set can be described thus: Phosphatase selectivity, PTPRA. In kind it is biochemical.
PTPRA (RPTPα), sequence (P18433 183-802): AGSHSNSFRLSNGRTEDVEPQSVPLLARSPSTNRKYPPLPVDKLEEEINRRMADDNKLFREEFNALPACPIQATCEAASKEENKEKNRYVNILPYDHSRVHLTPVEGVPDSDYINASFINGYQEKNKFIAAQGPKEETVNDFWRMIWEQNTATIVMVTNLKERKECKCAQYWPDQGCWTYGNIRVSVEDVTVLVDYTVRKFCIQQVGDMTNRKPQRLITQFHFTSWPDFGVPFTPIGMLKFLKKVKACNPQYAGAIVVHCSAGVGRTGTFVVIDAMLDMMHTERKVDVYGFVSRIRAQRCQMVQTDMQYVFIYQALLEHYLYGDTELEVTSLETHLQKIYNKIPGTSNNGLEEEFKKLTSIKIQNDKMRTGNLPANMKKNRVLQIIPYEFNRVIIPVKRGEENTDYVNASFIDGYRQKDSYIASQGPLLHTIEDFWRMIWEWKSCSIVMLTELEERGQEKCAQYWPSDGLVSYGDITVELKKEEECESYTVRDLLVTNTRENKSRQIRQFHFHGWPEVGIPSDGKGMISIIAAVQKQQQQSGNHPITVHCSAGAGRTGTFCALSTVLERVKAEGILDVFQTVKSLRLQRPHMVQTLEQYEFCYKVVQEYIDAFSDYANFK
The next data set addresses T8, SHP2^D61V (Homo sapiens, UniProt Q06124, D61V).
T8 sequence (Q06124 1-525 D61V): T1 sequence (Q06124 1-525 T253M) with D61V, M253T
The data set is described as follows: Inhibition of oncogenic mutant SHP2^D61V. The class given is biochemical.

The target in another data set is T9, SHP2-PTP^Q510A (Homo sapiens, UniProt Q06124, Q510A).
T9 sequence (Q06124 237-529 Q510A): T2 sequence (Q06124 237-529) with Q274A
The data set is described as follows: BLI assay, SHP2-PTP^Q510A. The class given is binding.

The target in a further data set is T10, PTPN1 (PTP1B) (Homo sapiens, UniProt P18031).
T10 sequence (P18031 1-321): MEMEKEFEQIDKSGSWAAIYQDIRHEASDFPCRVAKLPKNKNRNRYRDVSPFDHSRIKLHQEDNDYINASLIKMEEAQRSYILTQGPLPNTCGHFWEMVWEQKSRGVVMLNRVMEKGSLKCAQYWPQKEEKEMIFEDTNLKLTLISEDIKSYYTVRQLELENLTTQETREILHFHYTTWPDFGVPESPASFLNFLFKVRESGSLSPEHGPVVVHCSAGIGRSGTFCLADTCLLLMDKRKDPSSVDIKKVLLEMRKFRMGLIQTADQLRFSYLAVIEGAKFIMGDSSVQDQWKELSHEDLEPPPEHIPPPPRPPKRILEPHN
The data set is described as follows: Phosphatase selectivity, PTPN1. In kind it is biochemical.

The mark [4] stands for this setting: 20 mg/kg/day oral, versus vehicle.

For the compound `C[C@@H]1OCC2(CCN(c3cnc(Sc4ccnc(N)c4Cl)c(N)n3)CC2)[C@@H]1N` [TNO155], the “effect of SHP2^T253M mutation on efficacy (in words)” value at SHP2^T253M is listed as “eliminated the efficacy”.

Usually IC50 stands for the concentration at which inhibition is half-maximal. On SHP2-PTP, `Cc1coc2c1C(=O)C(=O)c1c-2ccc2c(C)cccc12` [Tanshinone I] registered an IC50 of 3.3 ± 1.2 µM.

As for `C[C@H]1COC2=C1C(=O)C(=O)c1c2ccc2c1CCCC2(C)C` [Cryptotanshinone], the half-inhibitory concentration (IC50) in the data set with SHP2 was 22.5 µM.

As to `Cc1cccc2c3c(ccc12)C1=C(C(=O)C3=O)[C@@H](C)CO1` [DHT, dihydrotanshinone I], the half-maximal inhibitory concentration (IC50) was 1.61 ± 0.26 µM at SHP2^E76K; 32.1 ± 3.8 µM against PTPN12 (PTP-PEST); more than 100 µM against LMWPTP (ACP1); 2.5 ± 0.3 µM at PTPN6 (SHP1); 1.06 ± 0.21 µM on SHP2-PTP; 50.4 ± 5.3 µM against PTPRA (RPTPα). The figures for the concentration for half-maximal inhibition (IC50) on SHP2^D61V and against PTPN1 (PTP1B) were 1.34 ± 0.36 µM and 9.3 ± 0.94 µM, respectively. Besides, the “sensitivity of SHP2-depleted H1975 cells (anti-proliferation)” value in data set [1] is “significantly lower sensitivity”. The “proliferation of NCI-H1975 cells” value with NCI-H1975 cells [2] is recorded as “significant suppression”. In addition, the “ERK phosphorylation (Western blot)” value in the data set with p-ERK in H1975 cells is given as “significant decrease”. Besides, the “SHP2-FL inhibitory activity (in words)” value on SHP2-FL is listed as “comparable inhibitory activity”. Besides, the “colony formation of NCI-H1975 cells” value in the data set on NCI-H1975 cells [3] is listed as “significant suppression”. Moreover, the “direct interaction with SHP2-PTP^R465A (BLI)” value at SHP2-PTP^R465A is recorded as “significantly abolished the direct interaction”. Besides, on SHP2-PTP (DiFMUP screening, versus cryptotanshinone), the “fold higher inhibitory potency against SHP2 than cryptotanshinone” value was determined as 4.7 fold. The “fold lower SHP2-PTP IC50 than tanshinone IIA” value on SHP2-PTP (versus tanshinone IIA) is 13 fold. Moreover, the body weight change result in the data set on H1975 xenograft (20 mg/kg/day oral, full treatment course) is given as “No body weight loss”. The “Ki-67 staining in tumor tissue” value in the data set with H1975 xenograft (setting [4]) was “reduced Ki-67 staining positive areas”. Further, in the data set with H1975 xenograft (setting [4]), the “MAPK phosphorylation in tumor tissue” value is recorded as “marked decrease”. Also, in the data set on H1975 xenograft (oral gavage 20 mg/kg daily, 20-day treatment, versus vehicle, 20 mg/kg), the “tumor growth in NCI-H1975 xenograft” value is reported as “significant tumor growth suppression; also recorded: modest anti-tumor effect”. Moreover, at SHP2-PTP^Q510A, the “direct interaction with SHP2-PTP^Q510A (BLI)” value was “significantly abolished the direct interaction”.

The values above are taken from PMC12966599 (Journal of Pharmaceutical Analysis, 2025).
